Bioassay records: PubChem BioAssay, Broad Institute
In the library only some 2.7% were active in any assay of this set; here they are far more common.
Env fusion inh = HIV envelope-mediated fusion inhibition. HeLa-JRFL Env/CEM21 cell fusion, luciferase. inhibition, % at 12.3 µM. actives 1.1% (n = 360,000);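 active = mean replicate inhibition score of at least 50 and every replicate individually at or above 50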;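 note: 0% = plate neutral controls and 100% = maraviroc near 300 nM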
FGF22 binding = FGF22 (human) thermal shift binding; Q9HCT0; actives 1.5% (n = 340,000); AID 651658; activity (Tm shift, normalised), % at 9.99 µM; recombinant FGF22 thermal shift, SYPRO orange fluorescence; percent of sucrose octasulfate shift, DMSO zero;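 active = mean Tm shift, scaled 0 neutral to 100 positive control, at about 1.3% or above, every replicate too, limit read from the data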
Target sequence (Q9HCT0 whole entry, looked up): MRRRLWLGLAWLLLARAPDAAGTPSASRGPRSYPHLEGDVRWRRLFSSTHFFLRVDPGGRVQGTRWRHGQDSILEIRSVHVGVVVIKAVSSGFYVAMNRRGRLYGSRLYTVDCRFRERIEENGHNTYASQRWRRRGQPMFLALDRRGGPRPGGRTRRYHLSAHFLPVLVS
S100A4 inh HTS = blocks human S100A4 binding to myosin IIA peptide | inhibition, % at 10.7 µM | S100A4/TAMRA-MyoIIA peptide fluorescence polarization | actives 0.14% (n = 360,000);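 active = mean inhibition of at least 70% across replicates, with every replicate also reaching that level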
Target sequence (P26447 whole entry, looked up): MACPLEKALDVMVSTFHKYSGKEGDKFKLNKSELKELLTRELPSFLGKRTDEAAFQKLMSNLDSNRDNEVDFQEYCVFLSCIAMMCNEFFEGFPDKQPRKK
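Material: human S100A4 monomer with TAMRA-labelled myosin IIA peptide; buffer or medium: HEPES pH 7.2 with CaCl2, KCl, NaCl, DTT, Triton; compound dosing: one concentration per compound; schedule: 5 min incubation before reading; benchmarks: neutral control DMSO, positive control TFP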
E-selectin induc = induces E-selectin expression in human endothelial cells | P16581 | HUVEC E-selectin immunofluorescence imaging; normalized: neutral wells 0, TNF-alpha wells 100 | activation, % at 7.58 µM | actives 0.37% (n = 260,000) | AID 686992;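 active = mean E-selectin-positive cell signal at least 10% of the positive control, reached in at least 60% of replicates, without over 20% cell loss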
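material = human umbilical vein endothelial cells (HUVEC), E-selectin induction | quantity = 3,000 cells/well | medium = EGM-2 growth medium on 0.1% gelatin-coated wells | technique = immunofluorescence imaging | read-out basis = % PE-positive cells | control set = TNF-alpha positive control, DMSO neutral control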
F508del corr = correctors of CFTR F508del function in bronchial epithelial cells; CFBE cells, YFP halide quenching; stimulated with forskolin plus potentiator P3; % fluorescence drop versus neutral controls; activity (quench increase), % at 7.58 µM; actives 0.36% (n = 350,000);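 active = mean added fluorescence quench of at least 8% versus neutral control, with both replicates also reaching 8%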;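 note: cells transiently co-express mutant CFTR-F508del with the halide-sensitive YFP; corrector assay measuring rescue of mutant channel to the surface after 24 h compound exposure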
* = called active by the depositor; · = no result shown; [ ] = another dose, or the depositor's remark.

SMILES | Env fusion inh | FGF22 binding | S100A4 inh HTS | E-selectin induc | F508del corr
CCCN(C)C[C@H]1Oc2ncc(C#CC3CC3)cc2C(=O)N([C@@H](C)CO)C[C@@H]1C | 10.6[16.7 µM] | · | · | 0.0 | 1.0
Cc1ccc(N(CC(=O)N/N=C/c2cccnc2)S(=O)(=O)c2ccccc2)cc1 | 3.8 | 43.6* | 0.0 | 1.2 | 0.2
c1ccc(SCc2nc3ccccc3[nH]2)cc1 | -68.2 | · | · | · | ·
O=S1(=O)Cc2cc3ccccc3cc2C1 | -19.0 | 43.0* | -1.9 | · | 4.0
CO[C@H]1CN(C)C(=O)c2cc(NC(=O)Nc3c(C)noc3C)ccc2OC[C@H](C)N(CCC(F)(F)F)C[C@@H]1C | 8.6[16.7 µM] | -0.2 | 2.5 | 0.2 | 0.1
c1ccc(CNc2nc(-c3cccs3)nc3ccccc23)cc1 | -18.2 | 43.4* | -4.6 | · | 5.1
O=C(N/C(=C/c1cccs1)C(=O)N1CCOCC1)c1ccccc1 | -9.2 | 44.0* | -0.1 | · | -2.0
Oc1cccc2cc(Nc3ccccc3)cnc12 | · | -0.2 | -6.0 | 0.2 | 10.0*
O=c1c2ccccc2nnn1CSc1nnc(COc2ccc(Cl)cc2)n1Cc1ccco1 | 70.4* | · | · | · | ·
OCCCn1c(CCNc2nc(-c3ccc(F)cc3)cs2)nc2cc(C(F)(F)F)ccc21 | 71.5* | 0.0 | -2.1 | 1.1 | -1.6
C[C@@H]1CN([C@@H](C)CO)C(=O)Cc2cc(NC(=O)Nc3cccc4ccccc34)ccc2O[C@@H]1CN(C)Cc1ccc(Cl)c(Cl)c1 | -8.2[16.7 µM] | 0.2 | -1.8 | -1.2 | 9.9*
Cc1noc(C)c1S(=O)(=O)N(C)C[C@@H]1Oc2ccc(NC(=O)Nc3ccccc3)cc2CC(=O)N([C@@H](C)CO)C[C@@H]1C | 84.8*[16.7 µM] | · | · | 0.0 | -0.8
CCCc1cn(CC[C@H]2CC[C@H](NS(=O)(=O)c3ccc(-c4ccccc4)cc3)[C@@H](CO)O2)nn1 | 18.7[16.7 µM] | -0.3 | -2.0 | -0.4 | 0.5
Cc1nn(-c2ccc3ccccc3c2)c(=O)c2ccccc12 | -28.4 | 43.9* | -6.0 | · | 0.2
COc1ccc2c3c(n(C)c2c1)[C@H](CO)N(Cc1ccccc1)CC31CN(S(C)(=O)=O)C1 | · | · | · | -0.2 | -1.9
CCCC(=O)Nc1ccc2c(c1)OC[C@@H](C)N(C(=O)C1CCCC1)C[C@H](C)[C@@H](OC)CN(C)C2=O | -12.6[16.7 µM] | 0.0 | 8.0 | -0.2 | 2.6
CCOC(=O)c1csc(NC(=O)c2cc(=O)c3ccccc3o2)n1 | -24.0 | 0.5 | 4.0 | · | -3.1
COC(=O)CCn1nnc(-c2ccc(C(C)C)cc2)n1 | 65.7* | · | · | · | ·
O=[N+]([O-])c1ccc(Cl)c(/C=N/Nc2nc(N3CCOCC3)nc(N3CCOCC3)n2)c1 | -0.8 | · | · | 2.0 | ·
CCOc1ccc(S(=O)(=O)Nc2ccccc2C(=O)N(C)C2CCN(C)CC2)cc1 | · | -0.4 | 22.0 | · | -2.5
C[C@@H]1CN([C@H](C)CO)C(=O)Cc2cc(NC(=O)C3CCCCC3)ccc2O[C@@H]1CN(C)S(=O)(=O)c1ccc(F)cc1 | · | 0.2 | 3.9 | -0.1 | -0.3
CCOc1nc2ccccc2cc1C=O | -41.2 | 43.4* | 4.4 | 2.7 | -0.5
O=c1cnnc(N/N=C/c2ccc3c(c2)OCO3)[nH]1 | 55.2* | -0.1 | -3.7 | -0.5 | -1.7
COc1ccccc1C#Cc1ccc([C@H]2[C@@H](CO)N3CCCCN(C(=O)C4CC4)C[C@H]23)cc1 | · | 0.3 | -9.2 | · | -1.2
COc1cccc(CCC(=O)N2CCC(n3nccc3NC(=O)CC(C)C)CC2)c1 | -6.0 | -0.1 | -0.6 | 39.2* | 0.7
SMILES | Env fusion inh | FGF22 binding | S100A4 inh HTS | E-selectin induc | F508del corr
COc1ccc(-c2cn[nH]c2-c2ccc(OCc3ccccc3)cc2O)cc1 | 45.4 | -0.1 | -0.9 | 0.2 | -0.3
Cc1ccc(S(=O)(=O)N(C)C[C@@H]2Oc3ccc(NC(=O)C4CCCCC4)cc3CC(=O)N([C@@H](C)CO)C[C@@H]2C)cc1 | 78.9*[16.7 µM] | 0.2 | -2.3 | 0.2 | -0.4
N#CCSc1nnc(-c2sc3ccccc3c2Cl)o1 | 78.7* | · | · | · | ·
CO[C@@H]1CN(C)C(=O)c2cc(NC(C)=O)ccc2OC[C@H](C)N(CCC(F)(F)F)C[C@H]1C | · | -0.4 | -9.4 | -0.1 | 0.8
Cc1[nH]c(=O)[nH]c(=O)c1Cc1cccc2ccccc12 | -10.7 | 43.3* | 3.9 | 0.8 | 0.1
CCC(O)c1cnc(OCc2ccccc2)nc1OCc1ccccc1 (stereo not given) | · | 30.4* | 0.7 | -0.1 | 0.3
CC1CN(C(=O)c2cc3cc([N+](=O)[O-])ccc3s2)CC(C)O1 (stereo not given) | -4.1 | 43.6* | 0.7 | · | -1.2
COc1ccc(S(=O)(=O)Nc2cccc3c2O[C@H](CN(C)C)[C@H](C)CN([C@@H](C)CO)C3=O)cc1 | · | -0.2 | 7.5 | · | -1.1
COc1ccc(CN2CC3(CCN(C(=O)C4CC4)CC3)c3c(n(C)c4cc(OC)ccc34)[C@@H]2CO)cc1 | · | -0.3 | 7.6 | -0.3 | -1.0
CCCc1cn(CC[C@@H]2CC[C@@H](NS(=O)(=O)c3ccc(-c4ccccc4)cc3)[C@H](CO)O2)nn1 | 20.4[16.7 µM] | -0.4 | -5.7 | 1.0 | 0.8
C[C@@H]1CCCCO[C@H](CN(C)Cc2ccc3c(c2)OCO3)[C@@H](C)CN([C@H](C)CO)C(=O)c2cc(NS(=O)(=O)c3cccs3)ccc2O1 | -16.6[16.7 µM] | 0.0 | · | -0.1 | 1.5
COc1cccc(C(=O)NCC(=O)N/N=C/c2cccc(OC(=O)c3ccc([N+](=O)[O-])cc3)c2)c1 | 2.4 | 43.4* | 0.3 | · | 2.2
O=C1CC(C(=O)N(CC2CCCO2)C(C(=O)NC2CCCCC2)c2ccncc2)CS1 (stereo not given) | 77.6* | · | · | · | ·
O=C(NNC(=O)C12CC3CC(CC(C3)C1)C2)c1cccc([N+](=O)[O-])c1 | 27.0 | -0.2 | -1.5 | · | -2.1
NC(=O)COC(=O)CC12CC3CC(CC(C3)C1)C2 | -9.3 | 0.0 | -5.7 | -1.3 | 0.3
O=C(O)CCC(NC(=O)c1ccc(Cl)cc1)C(=O)O (stereo not given) | 11.6 | 0.2 | -0.6 | · | 2.3
COCC(=O)Nc1ccc2c(c1)[C@@H]1C[C@@H](CC(=O)N(C)C)O[C@@H](CO)[C@@H]1O2 | 11.9[16.7 µM] | -0.3 | 5.5 | 0.7 | -1.5
COc1ccc(Cl)cc1C(=O)NNC(=O)CCNC(C)=O | 3.0 | 0.0 | -12.7 | · | 0.0
C[C@@H]1CN([C@@H](C)CO)C(=O)c2cc(C#CCc3ccccc3)cnc2O[C@@H]1CN(C)Cc1cccc(F)c1 | · | -0.3 | -49.4 | 0.8 | -0.7
CCOC(=O)Cn1c(S(=O)(=O)Cc2cccc(F)c2)nc(-c2ccccc2)c1-c1ccccc1 | 87.0* | · | · | · | ·
COc1cccc(=O)c2c(C)n(CC(=O)c3ccccc3)c(C)c12 | 31.6 | 43.6* | -5.4 | 0.1 | -0.3
COc1ccc2c3c(n(C)c2c1)[C@H](CO)N(C(=O)CN(C)C)CC31CCN(C(=O)NC(C)C)CC1 | · | -0.2 | 0.4 | 0.4 | -2.0
